# Screens: PubChem, several laboratories
# PostGolgi ctrl = growth inhibition of yeast control strain, primary screen, counter-screen for post-Golgi transport modulator project | efflux-deficient yeast background strain, growth absorbance A615, 16 h | inhibition, % at 10 µM | 98,000 tested, 5% active | AID 738, 2007
# Ecoli WT expand = growth inhibitors of wild-type E. coli, primary screen, strain BW25113, expanded library, OD600; OD600 absorbance; growth inhibition, % at 100 µM; 98,000 tested, 0.15% active; AID 710, 2007;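 active = growth inhibition above about 50% at one test dose, limit read from the data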;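 note: growth measured after 20 h incubation at 37 °C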
# Cav32 inh = Cav3.2 calcium influx blockers – cell-based, Fluo-4 calcium fluorescence, FDSS, MLSMR library, primary screen; Voltage-dependent T-type calcium channel subunit alpha-1H (Homo sapiens), O95180; Cav3.2-expressing cells; stronger effect = lower value; B-score at 10 µM; 100,000 tested, 4% active;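 active = single-dose well whose peak fluorescence ratio is a statistical outlier from its plate by either plate-standardised score or position-corrected B-score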
# PostGolgi yeast = phenotypic screen on post-Golgi transport, primary screen | post-Golgi transport phenotypic cell assay | 98,000 tested, 0.9% active | inhibition, % at 10 µM;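 note: yeast cells grown in 1536-well plates; yeast grown about 18 h at 30C before absorbance read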
# Ecoli tolC = growth inhibitors of E. coli tolC mutant, primary screen, strain BW25113 ΔtolC::kan, 384-well. OD615. 65,000 tested, 2.2% active. growth inhibition, % at 10 µM (by protocol);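 active = growth inhibition at or above a cutoff equal to the mean over every tested compound plus 3 SD, cut at about 60% in these data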;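 note: growth measured after 20 h incubation at 37 °C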
#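 Test system – E. coli BW25113 ΔtolC::kan, tolC deletion mutant strain · Detection – OD at 615 nm · Buffer or medium – LB with kanamycin 50 µg/mL · Times – 20 h compound exposure of bacteria at 37 °C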
# * marks the source's active call; other numbers are inactive results; . = no result given. Hits are enriched below; roughly 8.4% of the tested compounds scored in any of these assays. Cut-off read from the data, not from the text of the source, unless noted: active = inhibition above about 30%; inactive = the rest.
SMILES,PostGolgi ctrl,Ecoli WT expand,Cav32 inh,PostGolgi yeast,Ecoli tolC
Cc1cccc(N=C2N=C(N)c3ccccc32)c1,33.1*,6.0,0.483,-18.6,.
O=C(O)c1ccc2c(c1)N(Cc1cccc(F)c1)C(=O)CS2,-4.7,7.0,2.05,15.1,10.2
COc1cc2c(cc1NS(=O)(=O)N1CCCC1)oc1ccccc12,49.4*,-12.0,-5.58*,21.3,.
COC(=O)c1c(NC(=O)CSc2nnnn2-c2ccccc2)sc2c1CCC(C)C2 (stereo not drawn),9.8,-13.0,-0.48,11.9,2.2
CCOC(=O)c1cn(CC)c2cc(N3CCSCC3)c(F)cc2c1=O,6.0,32.0,1.01,-0.3,100.0*
COC(=O)Oc1ccc(/C=N/NC(=O)CSCc2ccccc2Br)cc1OC,11.8,4.0,-1.15,4.6,.
N#Cc1ccc(C2=NC(C(F)(F)F)(C(F)(F)F)c3c(n(Cc4ccco4)c(=O)[nH]c3=O)N2)cc1,7.0,3.0,-5.88*,-4.0,.
Cc1cccc(C)c1OCC(=O)N=Nc1c(O)[nH]c2ccc(Br)cc12,37.6*,-17.0,.,1.2,.
CNC(=O)[C@@]1(Cc2ccccc2)C=C[C@@H](C)N1C(C)=O,.,.,0.8,.,.
COc1cccc(OCC(O)CN2CCOCC2)c1 (stereo not drawn),5.1,-1.0,0.336,-4.3,4.2
CCOC(=O)CN1CC23C=CC(O2)C(C(=O)Nc2ccc(OC)cc2OC)C3C1=O (stereo not drawn),17.0,2.0,-0.206,-0.7,-3.9
N#C/C(=C/c1ccc(N2CCOCC2)o1)c1ccc(Br)cc1,28.8,-13.0,-3.44,6.1,.
Cc1ccc(-c2csc3nnc(SCC(=O)Nc4nsc(-c5ccccc5)n4)n23)cc1,40.6*,-9.0,-1.45,9.5,29.7
Cc1ccc(N(C(=O)Cn2nnc3ccccc32)C(C(=O)NCc2ccco2)c2ccc(C)o2)cc1 (stereo not drawn),18.6,-9.0,-4.3*,6.0,52.2
COC(=O)Nc1cccn(Cc2c(Cl)cccc2Cl)c1=O,21.1,2.0,0.76,10.1,.
O=c1cc(Nc2ccc3c(c2)OCCO3)[nH]c(=O)n1Cc1ccc(F)cc1,.,.,-3.91*,.,34.7
COC(=O)C1=C(C)N=C2SC(C)C(=O)N2C1c1cccc(F)c1 (stereo not drawn),-11.4,11.0,-4.64*,4.1,5.2
N#Cc1nc(COc2ccc(Br)cc2)oc1N1CCN(Cc2ccccc2)CC1,19.5,-20.0,-7.83*,0.3,6.7
Cc1cc(NC(=O)Cn2cnc3sc(C)c(-c4ccccc4)c3c2=O)no1,.,.,-2.23,.,-18.5
S=C1NC[C@H](Cc2cccc3ccccc23)N1CC1CCCCC1,.,.,0.536,.,.
Cc1ccc(C(=O)COC(=O)CNS(=O)(=O)c2ccccc2)cc1[N+](=O)[O-],-5.9,9.0,.,20.4,.
COc1cc(OC)c(NC2=NCCCCC2)cc1Cl,13.0,-3.0,0.00745,1.2,-17.3
CCOC(=O)C1=C(CC)Nc2ccccc2N=C1NC(=O)Nc1ccc(Cl)c(Cl)c1,65.6*,18.0,-3.82,73.0*,.
Cc1nc2c(C(=O)NCc3ccco3)cnn2c(C)c1Cc1ccc(F)cc1Cl,18.4,-1.0,0.219,3.3,13.7
COC(=O)/C(=C1/Oc2cc(C)oc(=O)c2S1)C(F)(F)F,78.1*,6.0,0.348,4.9,1.7
SMILES,PostGolgi ctrl,Ecoli WT expand,Cav32 inh,PostGolgi yeast,Ecoli tolC
O=C(NC(Cc1ccc2c(c1)OCO2)C(=O)NC(Cc1ccccc1)C(=O)O)c1ccccc1 (stereo not drawn),-0.3,-4.0,.,-6.3,.
Cc1cnc(C(=O)OCC(=O)N(C(C)C)C(C)C)cn1,5.0,7.0,0.014,13.6,.
COc1cccc(OC)c1-c1nn2c(-c3ccccc3Cl)nnc2s1,37.7*,-1.0,-3.24,-3.4,20.3
O=C(Nc1ccc(N2CCCC2)cc1)c1cccc(F)c1,4.8,-8.0,-5.68*,12.5,4.2
COc1ccc(S(=O)(=O)NCCSCc2ccco2)cc1Cl,-2.7,2.0,-5.96*,3.0,26.7
c1ccc(-c2ccc(OCCOCCn3cncn3)cc2)cc1,44.3*,2.0,0.527,-3.3,3.2
C=CCN(C(=O)c1cccc(S(=O)(=O)N2CCN(C)CC2)c1)c1nc(-c2ccccc2)cs1,21.8,1.0,.,35.0*,.
CC1CC(C)CN(S(=O)(=O)c2ccc(C(=O)Nc3nnc(-c4cccs4)o3)cc2)C1 (stereo not drawn),22.6,4.0,.,-2.5,99.4*
Cc1ccc(NC(=O)C(C)c2ccc(-c3ccccc3)c(F)c2)c(C)c1 (stereo not drawn),-7.0,-8.0,-0.289,-4.5,.
CSc1cccc(NS(=O)(=O)c2ccc3c(c2)oc(=O)n3C)c1,-3.3,10.0,-1.64,-10.2,8.6
O=C(CSc1nc(-c2ccccc2)cc(=O)[nH]1)N1CCOCC1,-0.1,-2.0,1.36,1.9,-12.2
COc1cc(COCC(O)CN2CCOCC2)cc(OC)c1OC (stereo not drawn),-0.3,-5.0,.,-3.2,-33.1
NC(=O)SCC(=O)Nc1ccc(Cl)c(Cl)c1,15.9,-11.0,.,-5.9,-8.2
CC(=O)Nc1ccc2c(c1)OCCO2,17.1,-2.0,1.42,2.1,.
CC(C)C(NS(=O)(=O)c1cccc2nsnc12)C(=O)N1CCc2ccccc2C1 (stereo not drawn),26.1,-3.0,1.75,11.6,-2.6
COc1cccc(N(CC(=O)NCCSc2ccccc2)S(C)(=O)=O)c1,-6.0,-7.0,0.276,2.1,-0.5
CCS(=O)(=O)Nc1ccc(C2=NN(C(=O)c3ccco3)C(c3ccc(C)cc3)C2)cc1 (stereo not drawn),-4.8,-11.0,0.00712,-3.7,.
O=C(Nc1nnc(-c2cccs2)o1)c1cccc(C(F)(F)F)c1,35.8*,57.0*,.,73.5*,100.0*
Cc1cc(C)n2c(SCc3ccc(Cl)cc3Cl)nnc2n1,35.5*,-13.0,-0.346,-4.2,.
Cc1nn(Cc2ccccc2Cl)c(C)c1NC(=O)c1nc2ncccn2n1,.,.,0.0928,.,.
CC1CCCCN1c1cc(C#N)c(C#N)cc1[N+](=O)[O-] (stereo not drawn),43.4*,3.0,0.212,-1.1,.
CCC(=O)Nc1cc(Cl)ccc1N1CCN(C(=O)CC)CC1,6.5,2.0,0.421,-13.4,-8.1
CCC(C)Nc1nc(CN2CCOCC2)nc2sc3c(c12)CCC3 (stereo not drawn),-0.6,6.0,-1.39,12.5,.
Cc1ccc(-n2c(Cc3cccn3C)nnc2SCC(=O)NCc2ccc3c(c2)OCO3)cc1,32.5*,2.0,-5.01*,6.7,29.8
CCN(CC)S(=O)(=O)c1cc(C(=O)n2cccn2)c(Cl)cc1Cl,6.5,2.0,1.97,-1.6,-7.3
CSc1cccc(NC(=O)CN(c2cc(C)ccc2C)S(C)(=O)=O)c1,4.7,-16.0,-5.76*,1.3,7.7
